Laboratory results taken from ChEMBL document CHEMBL3758157, “Design, synthesis, and evaluation of potent Wnt signaling inhibitors featuring a fused 3-ring system” (Eur J Med Chem, 2016).

Assay: Cytotoxicity against mouse NIH/3T3 cells by GRE-Luciferase reporter gene assay
Assay type: cell-based
Settings: nih3t3
In short: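 NIH3T3 cells carrying GRE-luciferase reporter stimulated with 10 nM SAG as Hh pathway agonist, used as counter-screen for nonspecific cytotoxicity.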

SMILES	Activity
O=C(Cc1ccc2c(c1)oc1ccccc12)Nc1ccc(-c2cnccn2)cn1	Non-toxic
Cc1cc(-c2ccc(CC(=O)Nc3ccc4c5ccccc5n(C)c4c3)cc2)ccn1	Non-toxic
O=C(Cc1ccc2c(c1)Cc1ccccc1-2)Nc1ccc(-c2cnccn2)cn1	Non-toxic
Cc1cc(-c2ncc(CC(=O)Nc3ccc4c(c3)[nH]c3ccccc34)cc2C)ccn1	Non-toxic
Cc1cc(-c2ncc(CC(=O)Nc3ccc4c5ccccc5n(C)c4c3)cc2C)ccn1	Non-toxic
Cc1cc(-c2ccc(CC(=O)Nc3ccc4c(c3)oc3ccccc34)cc2)ccn1	Non-toxic
Cc1cc(-c2ncc(CC(=O)Nc3ccc4c(c3)C(=O)c3ccccc3-4)cc2C)ccn1	Non-toxic
O=C(Cc1ccc2c(c1)oc1ccccc12)Nc1ccc(-c2cccnc2)cc1	Non-toxic
O=C(Cc1ccc2c(c1)Cc1ccccc1-2)Nc1ccc(-c2cccnc2)cc1	Non-toxic
Cc1cc(-c2ccc(CC(=O)Nc3ccc4c(c3)C(F)(F)c3ccccc3-4)cc2)ccn1	Non-toxic

Assay: Inhibition of Wnt signaling (unknown origin) expressed in mouse L Wnt3A cells co-cultured with HEK293 cells after 48 hrs by Super-top flash reporter gene assay
Assay type: cell-based
Settings: Homo sapiens, HEK293, 48 h
In short: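 Mouse L Wnt3A cells and HEK293 Super-Top Flash TCF-luciferase stable cells mixed 1:1, 12,000 cells/well, grown 24 h, then compound in DMSO diluted in DMEM added. After 48 h at 37°C, Bright-Glo luminescence read; IC50 from signal inhibition, geometric mean of at least two runs ± SEM; LGK974 standard in each run.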

SMILES	IC50
O=C(Cc1ccc2c(c1)oc1ccccc12)Nc1ccc(-c2cnccn2)cn1	136 nM
Cc1cc(-c2ccc(CC(=O)Nc3ccc4c5ccccc5n(C)c4c3)cc2)ccn1	191 nM
O=C(Cc1ccc2c(c1)Cc1ccccc1-2)Nc1ccc(-c2cnccn2)cn1	454 nM
Cc1cc(-c2ncc(CC(=O)Nc3ccc4c(c3)[nH]c3ccccc34)cc2C)ccn1	2.6 nM
Cc1cc(-c2ncc(CC(=O)Nc3ccc4c5ccccc5n(C)c4c3)cc2C)ccn1	49 nM
Cc1cc(-c2ccc(CC(=O)Nc3ccc4c(c3)oc3ccccc34)cc2)ccn1	9 nM
Cc1cc(-c2ncc(CC(=O)Nc3ccc4c(c3)C(=O)c3ccccc3-4)cc2C)ccn1	2.8 nM
O=C(Cc1ccc2c(c1)oc1ccccc12)Nc1ccc(-c2cccnc2)cc1	544 nM
O=C(Cc1ccc2c(c1)Cc1ccccc1-2)Nc1ccc(-c2cccnc2)cc1	231 nM
Cc1cc(-c2ccc(CC(=O)Nc3ccc4c(c3)C(F)(F)c3ccccc3-4)cc2)ccn1	3.5 nM
